Assay outcomes (PubChem BioAssay)
An excerpt weighted towards active compounds, which were near 3.7% of everything screened.
CHOP UPR activ: apoptotic UPR (CHOP) activation; CHO-CHOP luciferase reporter, luminescence; percent of tunicamycin response over DMSO baseline; activation, % at 10 µM; 330,000 tested, 0.34% active;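 active = at 10 µM dose, activation of 40% or more, normalized to positive control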
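Evaluation: % reporter activation, DMSO baseline versus tunicamycin full activation; System: CHO-CHOP luciferase reporter cell line; Input: 500 cells/well; Incubation: 6 h compound treatment, 37 °C; Measured by: Steady-Glo luciferase luminescence; Dosing: one dose, 10 µM in 0.5% DMSO; Buffer or medium: F12 medium, 10% FBS; Benchmarks: positive tunicamycin 10 µg/mL, negative DMSO alone.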
Beta2AR agonist: activates human beta-2 adrenergic receptor causing internalization; P07550; 340,000 tested, 0.43% active; Am2.2-beta2AR cells, FAP receptor internalization, flow cytometry; AID 504454; response, % (test concentration not listed);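 active = response above a set limit, near 3 SD of response in nonfluorescent compounds, cut at about 42% in these data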
UPR XBP1 act: adaptive UPR (XBP1) activation | CHO-XBP1 luciferase reporter, IRE1-XBP1 UPR activation, luminescence; percent of tunicamycin response, DMSO as zero | activation, % at 20 µM | 330,000 tested, 0.33% active | AID 463104;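 active = versus positive control, 20 µM dose yields 30% or more activation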
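Material – CHO cell line with stable XBP1 luciferase reporter · Buffer or medium – F12 plus 10% FBS · Compound – single point, 20 µM final compound, 1% DMSO · Schedule – 16-18 h cell attachment at 37 °C, then 6 h compound exposure · Signal – Steady-Glo luminescence read · Benchmarks – high control tunicamycin 10 µg/mL final, low control DMSO vehicle only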
Mdm2 MdmX PPI: disrupts the human Mdm2-MdmX interaction. O15151+Q00987. SaOS-2 split-luciferase Mdm2/MdmX complementation, luminescence. inhibition, % at 8 µM. 330,000 tested, 3% active. AID 485346;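 active = inhibition of at least 50% at 8 µM in the primary screen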
Dynein transport: dynein cargo transport inhibition. 220,000 tested, 0.47% active. z-score, hits read low. AID 1381. 3617.4 mouse cells, GR-EGFP nuclear translocation imaging; test concentration mostly 20 µM; stimulated with dexamethasone, 1 µM; active compounds read low;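 active = plate z-score of nuclear minus cytoplasmic receptor signal below a set negative limit, without overly bright fluorescence or cell loss, cut at about -3.5 in these data, passing the limit was not always enough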;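 also: z-score of nuclear minus cytoplasmic ring GR-EGFP intensity difference per well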
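Also added: dexamethasone, 1.0 µM final. Medium: tet-free, stripped-serum medium. Detection: fixed, Hoechst-stained cells imaged at 10x for EGFP. Read-out: nuclear-to-cytoplasmic GR-EGFP distribution per well. Times: induction 48 h, compound 1 h, agonist 30 min.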
MDM2 E3 inh: inhibitors of human Mdm2 E3 ubiquitin ligase. signal enhancement, % at 5 µM. 210,000 tested, 0.11% active. cell-based MDM2 ubiquitination luciferase reporter, 2 h; 0 = plate control, 100 = twice control, blank-subtracted. Q00987;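 active = signal enhancement of 30% or more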;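 also: luminescence tracks abundance of the self-degrading MDM2-luciferase fusion protein; higher signal means inhibition of MDM2 E3 ligase activity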
Target sequence (Q00987 whole entry, looked up, the tested form may be a part): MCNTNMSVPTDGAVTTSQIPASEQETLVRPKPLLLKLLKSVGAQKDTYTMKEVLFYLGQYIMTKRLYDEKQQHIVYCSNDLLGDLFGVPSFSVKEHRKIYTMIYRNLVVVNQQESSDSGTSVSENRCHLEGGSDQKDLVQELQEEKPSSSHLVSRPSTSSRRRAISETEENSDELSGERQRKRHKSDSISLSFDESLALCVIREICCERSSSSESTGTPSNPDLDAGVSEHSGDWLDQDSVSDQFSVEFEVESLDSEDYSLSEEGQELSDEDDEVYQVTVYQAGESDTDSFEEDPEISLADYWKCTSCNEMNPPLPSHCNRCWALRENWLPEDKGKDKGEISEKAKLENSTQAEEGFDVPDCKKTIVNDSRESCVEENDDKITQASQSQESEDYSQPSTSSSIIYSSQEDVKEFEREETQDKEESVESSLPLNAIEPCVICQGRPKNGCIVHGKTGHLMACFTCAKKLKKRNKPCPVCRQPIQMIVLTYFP
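Assay system: stable mammalian line carrying autodegrading MDM2–luciferase fusion reporter; Input: 2000 cells in each well; Compound dosing: single-point 5 µM; Schedule: 2 h compound exposure at 37 °C; Signal: SteadyLite luciferase luminescence after 15 min room-temperature reagent incubation; Evaluation: % luminescence enhancement versus blank-corrected plate control mean; Benchmarks: plate controls and plate blanks.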
Mdm2-MdmX conf: human Mdm2/MdmX binding inhibition, confirmed; shares compounds with Mdm2 MdmX PPI; luminescent assay; inhibition, % at 8 µM; 10,000 tested, 55% active; AID 489028; in the data active = inhibition above about 40%
FLuc counter: inhibits full-length luciferase, flagging false Mdm2/MdmX hits; shares compounds with Mdm2 MdmX PPI; SaOS-2 full-length luciferase counterscreen, luminescence; inhibition, % at 8 µM; 6,200 tested, 77% active;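 active = mean inhibition at 8 µM reaching about 37%, which flags the compound as non-specific, limit read from the data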;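 also: p53-null SaOS-2 cells with luciferase driven by a doxycycline-inducible promoter; compound on cells about two nights before reading with doxycycline added after day one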
A number is an active result; . = inactive; / = no result shown.

SMILES	CHOP UPR activ	Beta2AR agonist	UPR XBP1 act	Mdm2 MdmX PPI	Dynein transport	MDM2 E3 inh	Mdm2-MdmX conf	FLuc counter
NC(=O)C(C(=O)/C=C/c1ccc(Cl)cc1)=C1SCCS1	.	.	.	92	.	/	82	49
COc1ccc(/C(C)=N/NC(=O)c2cccc(S(=O)(=O)N3CCCC3)c2)c(O)c1	.	.	.	67	/	/	81	.
COc1ccc(Cc2ccccc2C(=O)O)cc1	/	.	/	/	/	/	/	/
COc1ccc(N2CCc3c(C)nc4c(OC)cc(OC)cc4c32)cc1	.	.	.	50.5	.	.	.	/
C[C@H]1CN([C@@H](C)CO)C(=O)Cc2cc(NC(=O)CCC(F)(F)F)ccc2O[C@H]1CN(C)Cc1ccc(-c2ccccc2)cc1	.	.	.	55	/	/	.	/
Cc1cc(NC(=O)c2cc(-c3cccs3)nc3ccccc23)no1	.	.	.	51	.	.	.	/
COc1ccc(C2=Nn3c(nnc3-c3ccccc3OC)SC2)cc1OCC1CC1	.	.	.	74	/	/	66	86
Cc1nn(-c2ccccc2)c(Cl)c1/C=N/NC(N)=O	.	.	.	.	.	.	/	/
COc1ccc(CC(=O)Nc2cccc(-c3cn4ccccc4n3)c2)cc1	.	.	.	.	.	.	/	/
CCOC(=O)c1sc(NC(=O)CSc2nnnn2-c2ccc(C)cc2)c(C(=O)OCC)c1C	.	.	.	.	.	.	/	/
CCN(CC)C(=O)[C@H]1CC(CC(=O)NCc2cccc(C(F)(F)F)c2)C(=O)N2CCc3c([nH]c4ccc(OC)cc34)[C@]12C (stereo partly specified)	.	.	.	.	/	/	/	/
COc1cc(NC(=O)c2oc3ccccc3c2C)ccc1NC(=O)c1ccco1	.	.	.	63	/	/	.	56
Cc1ccc(-n2c(C)cc(/C=C3\SC(=O)NC3=O)c2C)cc1	.	.	.	.	/	/	/	/
CC1CCN(c2c(NCc3ccc(C(=O)N4CCc5ccccc54)cc3)c(=O)c2=O)CC1	.	.	.	65	.	.	53	39
O=C(Nc1ccc(OC(F)(F)F)cc1)Nc1cccc([N+](=O)[O-])c1	.	.	.	94.7	.	.	90.5	.
CCOc1ccccc1N1CCN(C(=O)c2cc3ccccc3cc2OC)CC1	.	.	.	57	/	/	80	69
COc1cnc(-c2ccccn2)nc1N(C)C	.	.	.	72	.	.	79	42
CC(C)n1c(/C=C/[C@H](O)C[C@H](O)CC(=O)O)c(-c2ccc(F)cc2)c2ccccc21	.	.	.	50	/	/	46	79
CC1CCN(c2c(NCc3ccc(C(=O)N(C)C4CCCCC4)cc3)c(=O)c2=O)CC1	.	.	.	.	.	.	/	/
COc1ccc(-c2nc(-c3ccc(NC(=O)c4ccncc4)cc3)no2)cc1OC	.	.	.	69.5	.	.	81.5	81.5
COc1ccc(C2CC(=O)N(CC(=O)NCC3CCCO3)c3ccccc3S2)cc1OC (stereo unspecified)	.	.	.	.	.	.	/	/
CC1CCCC(NCC(O)COC(c2ccc(F)cc2)c2ccc(F)cc2)C1C (stereo unspecified)	.	.	.	97.8	.	.	77.5	48.8
Fc1c(F)c(F)c(SCn2cc(Br)cn2)c(F)c1F	.	.	.	.	/	/	/	/
CCOC(=O)c1cc(-c2cccc([N+](=O)[O-])c2)n[nH]1	.	.	.	.	.	.	/	/
COc1ccc(OC)c(-c2nnc3n2N=C(c2ccc(OC(F)F)c(OCC4CC4)c2)CS3)c1	.	.	.	57	/	/	55	46
Cc1c(C(=O)NC(=S)Nc2ccc(NC(=O)c3cccs3)cc2)oc2ccccc12	.	.	.	62	/	/	.	/
COCCCNc1nc(N)c([N+](=O)[O-])c(Nc2ccccc2OC)n1	.	.	.	61	.	.	.	/
